Measured values from ChEMBL document CHEMBL2321826, “Synthesis and antibacterial evaluation of rhodanine-based 5-aryloxy pyrazoles against selected methicillin resistant and quinolone-resistant Staphylococcus aureus (MRSA and QRSA)” (Eur J Med Chem, 2013).
≈ marks a conversion by molar mass, not a printed value.

Assays:
Assay type in all cases: functional
[1] = tested on: Staphylococcus aureus; assay: Antibacterial activity against methicillin-resistant Staphylococcus aureus CCARM 3506 assessed as bacterial growth inhibition measured during 24 hrs incubation at 37 degC by two-fold serial dilution technique; conditions: CCARM 3506, 24 h
Procedure, shortened: (§1)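 Clinical isolates grown to mid-log phase in Mueller-Hinton broth, diluted 1000-fold, inoculated at 10⁵ CFU/mL in MHB in 96-well microtiter plates. Two-fold serial dilutions gave final concentrations of […]. Oxacillin and norfloxacin were the positive controls. Growth was read as absorbance at 650 nm. MIC is the lowest concentration giving complete growth inhibition.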

[2] = tested on: Staphylococcus aureus; assay: Antibacterial activity against quinolone-resistant Staphylococcus aureus CCARM 3519 assessed as bacterial growth inhibition measured during 24 hrs incubation at 37 degC by two-fold serial dilution technique; conditions: CCARM 3519, 24 h; procedure, shortened: as §1
[3] = tested on: Staphylococcus aureus; assay: Antibacterial activity against quinolone-resistant Staphylococcus aureus CCARM 3505 assessed as bacterial growth inhibition measured during 24 hrs incubation at 37 degC by two-fold serial dilution technique; conditions: CCARM 3505, 24 h; procedure, shortened: as §1
[4] = tested on: Staphylococcus aureus; assay: Antibacterial activity against methicillin-resistant Staphylococcus aureus CCARM 3167 assessed as bacterial growth inhibition measured during 24 hrs incubation at 37 degC by two-fold serial dilution technique; conditions: CCARM 3167, 24 h; procedure, shortened: as §1

Row | Structure (SMILES) | MIC [1] [µg/mL] | MIC [2] [µg/mL] | MIC [3] [µg/mL] | MIC [4] [µg/mL]
1 | Cc1nn(-c2ccccc2)c(Cl)c1/C=C1\SC(=S)N([C@H](C(=O)O)C(C)C)C1=O | 32 (≈ 73.4 µM) | 32 (≈ 73.4 µM) | 32 (≈ 73.4 µM) | 16 (≈ 36.7 µM)
2 | CCC(C)[C@@H](C(=O)O)N1C(=O)/C(=C/c2c(C)nn(-c3ccccc3)c2Oc2ccc3ccccc3c2)SC1=S (stereo partly drawn) | 2 (≈ 3.59 µM) | 2 (≈ 3.59 µM) | 2 (≈ 3.59 µM) | 2 (≈ 3.59 µM)
3 | Cc1nn(-c2ccccc2)c(Oc2ccccc2Cl)c1/C=C1\SC(=S)N([C@H](C(=O)O)C(C)C)C1=O | 4 (≈ 7.57 µM) | 4 (≈ 7.57 µM) | 8 (≈ 15.1 µM) | 4 (≈ 7.57 µM)
4 | COc1ccccc1Oc1c(/C=C2\SC(=S)N(CC(=O)O)C2=O)c(C)nn1-c1ccccc1 | > 64 | > 64 | > 64 | > 64
5 | CCC(C)[C@@H](C(=O)O)N1C(=O)/C(=C/c2c(C)nn(-c3ccccc3)c2Oc2c(Cl)cccc2Cl)SC1=S (stereo partly drawn) | 16 (≈ 27.8 µM) | 16 (≈ 27.8 µM) | 16 (≈ 27.8 µM) | 8 (≈ 13.9 µM)
6 | Cc1nn(-c2ccccc2)c(Oc2ccc3ccccc3c2)c1/C=C1\SC(=S)N(CC(=O)O)C1=O | 8 (≈ 15.9 µM) | 8 (≈ 15.9 µM) | 8 (≈ 15.9 µM) | 8 (≈ 15.9 µM)
7 | Cc1ccc(Oc2c(/C=C3\SC(=S)N([C@@H](CC(C)C)C(=O)O)C3=O)c(C)nn2-c2ccccc2)c(C)c1 | 4 (≈ 7.47 µM) | 4 (≈ 7.47 µM) | 4 (≈ 7.47 µM) | 4 (≈ 7.47 µM)
8 | CCC(C)[C@@H](C(=O)O)N1C(=O)/C(=C/c2c(C)nn(-c3ccccc3)c2Oc2ccc(C)cc2C)SC1=S (stereo partly drawn) | 2 (≈ 3.73 µM) | 2 (≈ 3.73 µM) | 2 (≈ 3.73 µM) | 2 (≈ 3.73 µM)
9 | Cc1ccc(Oc2c(/C=C3\SC(=S)N([C@H](C(=O)O)C(C)C)C3=O)c(C)nn2-c2ccccc2)c(C)c1 | 4 (≈ 7.67 µM) | 2 (≈ 3.83 µM) | 4 (≈ 7.67 µM) | 2 (≈ 3.83 µM)
10 | Cc1nn(-c2ccccc2)c(Oc2ccc3ccccc3c2)c1/C=C1\SC(=S)N([C@H](C(=O)O)C(C)C)C1=O | 8 (≈ 14.7 µM) | 8 (≈ 14.7 µM) | 8 (≈ 14.7 µM) | 4 (≈ 7.36 µM)
11 | Cc1nn(-c2ccccc2)c(Oc2ccc(F)cc2)c1/C=C1\SC(=S)N(CC(=O)O)C1=O | > 64 | > 64 | > 64 | > 64
12 | Cc1ccccc1Oc1c(/C=C2\SC(=S)N(CC(=O)O)C2=O)c(C)nn1-c1ccccc1 | 32 (≈ 68.7 µM) | 32 (≈ 68.7 µM) | 32 (≈ 68.7 µM) | 16 (≈ 34.4 µM)
13 | Cc1nn(-c2ccccc2)c(Oc2cccc(Cl)c2)c1/C=C1\SC(=S)N([C@H](C(=O)O)C(C)C)C1=O | 4 (≈ 7.57 µM) | 4 (≈ 7.57 µM) | 8 (≈ 15.1 µM) | 4 (≈ 7.57 µM)
14 | Cc1ccc(Oc2c(/C=C3\SC(=S)N(CC(=O)O)C3=O)c(C)nn2-c2ccccc2)c(C)c1 | 8 (≈ 16.7 µM) | 16 (≈ 33.4 µM) | 16 (≈ 33.4 µM) | 8 (≈ 16.7 µM)
15 | Cc1nn(-c2ccccc2)c(Oc2ccc(F)cc2)c1/C=C1\SC(=S)N([C@H](C(=O)O)C(C)C)C1=O | 8 (≈ 15.6 µM) | 8 (≈ 15.6 µM) | 8 (≈ 15.6 µM) | 8 (≈ 15.6 µM)
16 | COc1ccc(Oc2c(/C=C3\SC(=S)N([C@H](C(=O)O)C(C)C)C3=O)c(C)nn2-c2ccccc2)cc1 | 8 (≈ 15.3 µM) | 8 (≈ 15.3 µM) | 8 (≈ 15.3 µM) | 8 (≈ 15.3 µM)
17 | Cc1nn(-c2ccccc2)c(Oc2cccc(C(F)(F)F)c2)c1/C=C1\SC(=S)N([C@H](C(=O)O)C(C)C)C1=O | 8 (≈ 14.2 µM) | 8 (≈ 14.2 µM) | 8 (≈ 14.2 µM) | 4 (≈ 7.12 µM)
18 | CCC(C)[C@@H](C(=O)O)N1C(=O)/C(=C/c2c(C)nn(-c3ccccc3)c2Oc2cccc(C(F)(F)F)c2)SC1=S (stereo partly drawn) | 8 (≈ 13.9 µM) | 8 (≈ 13.9 µM) | 8 (≈ 13.9 µM) | 4 (≈ 6.95 µM)
19 | CCn1cc(C(=O)O)c(=O)c2cc(F)c(N3CCNCC3)cc21 [NORFLOXACIN] | 4 (≈ 12.5 µM) | > 64 | > 64 | 8 (≈ 25.1 µM)

Row | Structure (SMILES) | MIC [1] [µg/mL] | MIC [2] [µg/mL] | MIC [3] [µg/mL] | MIC [4] [µg/mL]
20 | CCC(C)[C@@H](C(=O)O)N1C(=O)/C(=C/c2c(C)nn(-c3ccccc3)c2Oc2ccc(Cl)cc2)SC1=S (stereo partly drawn) | 4 (≈ 7.38 µM) | 4 (≈ 7.38 µM) | 4 (≈ 7.38 µM) | 2 (≈ 3.69 µM)
21 | Cc1cccc(Oc2c(/C=C3\SC(=S)N(CC(=O)O)C3=O)c(C)nn2-c2ccccc2)c1 | 16 (≈ 34.4 µM) | 16 (≈ 34.4 µM) | 32 (≈ 68.7 µM) | 16 (≈ 34.4 µM)
22 | Cc1nn(-c2ccccc2)c(Oc2ccccc2Cl)c1/C=C1\SC(=S)N(CC(=O)O)C1=O | 16 (≈ 32.9 µM) | 16 (≈ 32.9 µM) | 32 (≈ 65.8 µM) | 16 (≈ 32.9 µM)
23 | Cc1nn(-c2ccccc2)c(Oc2c(Cl)cccc2Cl)c1/C=C1\SC(=S)N(CC(=O)O)C1=O | 32 (≈ 61.5 µM) | 32 (≈ 61.5 µM) | 32 (≈ 61.5 µM) | 32 (≈ 61.5 µM)
24 | Cc1nn(-c2ccccc2)c(Oc2ccc(Cl)cc2Cl)c1/C=C1\SC(=S)N(CC(=O)O)C1=O | 8 (≈ 15.4 µM) | 8 (≈ 15.4 µM) | 8 (≈ 15.4 µM) | 4 (≈ 7.69 µM)
25 | CCC(C)[C@@H](C(=O)O)N1C(=O)/C(=C/c2c(C)nn(-c3ccccc3)c2Oc2ccccc2OC)SC1=S (stereo partly drawn) | 16 (≈ 29.8 µM) | 16 (≈ 29.8 µM) | 16 (≈ 29.8 µM) | 16 (≈ 29.8 µM)
26 | CCC(C)[C@@H](C(=O)O)N1C(=O)/C(=C/c2c(C)nn(-c3ccccc3)c2Oc2ccc(C)cc2)SC1=S (stereo partly drawn) | 4 (≈ 7.67 µM) | 4 (≈ 7.67 µM) | 4 (≈ 7.67 µM) | 2 (≈ 3.83 µM)
27 | Cc1nn(-c2ccccc2)c(Oc2c(Cl)cccc2Cl)c1/C=C1\SC(=S)N([C@H](C(=O)O)C(C)C)C1=O | 16 (≈ 28.4 µM) | 16 (≈ 28.4 µM) | 8 (≈ 14.2 µM) | 8 (≈ 14.2 µM)
28 | CCC(C)[C@@H](C(=O)O)N1C(=O)/C(=C/c2c(C)nn(-c3ccccc3)c2Oc2cccc(C)c2)SC1=S (stereo partly drawn) | 4 (≈ 7.67 µM) | 2 (≈ 3.83 µM) | 4 (≈ 7.67 µM) | 2 (≈ 3.83 µM)
29 | Cc1nn(-c2ccccc2)c(Cl)c1/C=C1\SC(=S)N([C@@H](CC(C)C)C(=O)O)C1=O | 32 (≈ 71.1 µM) | 32 (≈ 71.1 µM) | 32 (≈ 71.1 µM) | 16 (≈ 35.6 µM)
30 | CCC(C)[C@@H](C(=O)O)N1C(=O)/C(=C/c2c(C)nn(-c3ccccc3)c2Oc2ccc(F)cc2)SC1=S (stereo partly drawn) | 4 (≈ 7.61 µM) | 8 (≈ 15.2 µM) | 8 (≈ 15.2 µM) | 2 (≈ 3.8 µM)
31 | Cc1onc(-c2ccccc2)c1C(=O)N[C@@H]1C(=O)N2[C@@H]1SC(C)(C)[C@@H]2C(=O)O [OXACILLIN] | > 64 | 1 (≈ 2.49 µM) | 1 (≈ 2.49 µM) | > 64
32 | CCC(C)[C@@H](C(=O)O)N1C(=O)/C(=C/c2c(C)nn(-c3ccccc3)c2Oc2ccccc2)SC1=S (stereo partly drawn) | 4 (≈ 7.88 µM) | 4 (≈ 7.88 µM) | 8 (≈ 15.8 µM) | 4 (≈ 7.88 µM)
33 | COc1ccc(Oc2c(/C=C3\SC(=S)N(CC(=O)O)C3=O)c(C)nn2-c2ccccc2)cc1 | > 64 | > 64 | > 64 | > 64
34 | Cc1nn(-c2ccccc2)c(Oc2ccc(Br)cc2)c1/C=C1\SC(=S)N(CC(=O)O)C1=O | 8 (≈ 15.1 µM) | 8 (≈ 15.1 µM) | 16 (≈ 30.2 µM) | 8 (≈ 15.1 µM)
35 | CCC(C)[C@@H](C(=O)O)N1C(=O)/C(=C/c2c(C)nn(-c3ccccc3)c2Oc2ccccc2Cl)SC1=S (stereo partly drawn) | 4 (≈ 7.38 µM) | 4 (≈ 7.38 µM) | 4 (≈ 7.38 µM) | 2 (≈ 3.69 µM)
36 | CCC(C)[C@@H](C(=O)O)N1C(=O)/C(=C/c2c(C)nn(-c3ccccc3)c2Cl)SC1=S (stereo partly drawn) | 32 (≈ 71.1 µM) | 32 (≈ 71.1 µM) | 16 (≈ 35.6 µM) | 16 (≈ 35.6 µM)
37 | CCC(C)[C@@H](C(=O)O)N1C(=O)/C(=C/c2c(C)nn(-c3ccccc3)c2Oc2ccccc2C)SC1=S (stereo partly drawn) | 4 (≈ 7.67 µM) | 4 (≈ 7.67 µM) | 4 (≈ 7.67 µM) | 2 (≈ 3.83 µM)
